Values after ≈ are worked out from the molar mass of the structure shown.
Key:
Staphylococcus aureus = test: Antibacterial activity against Staphylococcus aureus ATCC 29213 after 20 hrs by two fold dilution method; format: functional; conditions: ATCC 29213, 20 h
In short: (§1)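 Twofold agar dilution in Mueller–Hinton agar. Compounds were dissolved in DMSO and diluted into the medium at final 128–1 µg/mL. The inoculum was 10^4 CFU/plate, and a medium-plus-DMSO plate served as negative control. Plates were incubated at 35 °C for 20 h. MIC was taken as the lowest concentration giving complete growth inhibition. Experiments were run three times.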

Bacillus subtilis = test: Antibacterial activity against Bacillus subtilis MTCC 121 after 20 hrs by two fold dilution method; format: functional; conditions: MTCC 121, 20 h; in short: as §1
Streptococcus mutans = test: Antibacterial activity against Streptococcus mutans MTCC 890 after 20 hrs by two fold dilution method; format: functional; conditions: MTCC 890, 20 h; in short: as §1
Escherichia coli = test: Antibacterial activity against Escherichia coli ATCC 25922 after 20 hrs by two fold dilution method; format: functional; conditions: ATCC 25922, 20 h; in short: as §1
Salmonella typhi = test: Antibacterial activity against Salmonella typhi MTCC 733 after 20 hrs by two fold dilution method; format: functional, Salmonella enterica subsp. enterica serovar Typhi; conditions: Salmonella enterica, MTCC 733, 20 h
In short: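 Twofold agar dilution in Mueller–Hinton agar. Compounds dissolved in DMSO and diluted into medium to final 128–1 µg/mL; medium with DMSO at the same dilution as negative control. Inoculum 10^4 CFU/plate; incubated 35 °C for 20 h. MIC taken as lowest concentration giving complete growth inhibition, in µg/mL. Ampicillin and ciprofloxacin as references; three independent experiments.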

Candida albicans = test: Antifungal activity against Candida albicans MTCC 1637 at 300 ug/disk after 7 days by disk diffusion method; format: functional; conditions: MTCC 1637, 168 h, read-out: IZ
In short: (§2)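 Disc diffusion on Mueller–Hinton agar seeded with a standardized suspension, following NCCLS. Sterile 6 mm paper discs held 300 µg of test compound, amphotericin B at 10 µg as reference, or DMSO alone as negative control. Plates were incubated at 28 ± 2 °C for 7 days. Inhibition zone diameters (mm) were measured in triplicate and scored as 10–15, 16–21 or 22–28 mm.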

Aspergillus niger = test: Antifungal activity against Aspergillus niger at 300 ug/disk after 7 days by disk diffusion method; format: functional; conditions: 168 h, read-out: IZ; in short: as §2
Aspergillus flavus = test: Antifungal activity against Aspergillus flavus at 300 ug/disk after 7 days by disk diffusion method; format: functional; conditions: 168 h, read-out: IZ; in short: as §2
Pseudomonas aeruginosa = test: Antibacterial activity against Pseudomonas aeruginosa MTCC 741 after 20 hrs by two fold dilution method; format: functional; conditions: MTCC 741, 20 h; in short: as §1

## Cc1nc2ccccc2n1Cc1nnc(CCl)o1
Staphylococcus aureus
  MIC: 16 µg/mL (≈ 60.9 µM)
Bacillus subtilis
  MIC: 16 µg/mL (≈ 60.9 µM)
Streptococcus mutans
  MIC: 32 µg/mL (≈ 122 µM)
Escherichia coli
  MIC: 16 µg/mL (≈ 60.9 µM)
Salmonella typhi
  MIC: > 128 µg/mL
Candida albicans
  zone of inhibition at 300 µg/disc: 10 mm
Aspergillus niger
  zone of inhibition at 300 µg/disc: 16 mm
Aspergillus flavus
  zone of inhibition at 300 µg/disc: 10 mm

## Cc1nc2ccccc2n1Cc1nnc(-c2ccccc2)o1
Staphylococcus aureus
  MIC: 8 µg/mL (≈ 27.6 µM)
Bacillus subtilis
  MIC: 8 µg/mL (≈ 27.6 µM)
Streptococcus mutans
  MIC: 8 µg/mL (≈ 27.6 µM)
Escherichia coli
  MIC: 32 µg/mL (≈ 110 µM)
Salmonella typhi
  MIC: 64 µg/mL (≈ 220 µM)

## Clc1ccc(-c2nnc(Cn3cnc4ccccc43)o2)cc1
Staphylococcus aureus
  MIC: 32 µg/mL (≈ 103 µM)
Bacillus subtilis
  MIC: 32 µg/mL (≈ 103 µM)
Streptococcus mutans
  MIC: 16 µg/mL (≈ 51.5 µM)
Escherichia coli
  MIC: 32 µg/mL (≈ 103 µM)

## Cc1nc2ccccc2n1Cc1nnc(CCCl)o1
Staphylococcus aureus
  MIC: 4 µg/mL (≈ 14.5 µM)
Bacillus subtilis
  MIC: 8 µg/mL (≈ 28.9 µM)
Streptococcus mutans
  MIC: 8 µg/mL (≈ 28.9 µM)
Escherichia coli
  MIC: 32 µg/mL (≈ 116 µM)
Salmonella typhi
  MIC: 16 µg/mL (≈ 57.8 µM)
Candida albicans
  zone of inhibition at 300 µg/disc: 16 mm
Aspergillus niger
  zone of inhibition at 300 µg/disc: 10 mm
Aspergillus flavus
  zone of inhibition at 300 µg/disc: 10 mm

## Oc1ccc(-c2nnc(Cn3cnc4ccccc43)o2)cc1
Bacillus subtilis
  MIC: 16 µg/mL (≈ 54.7 µM)
Streptococcus mutans
  MIC: 32 µg/mL (≈ 109 µM)
Escherichia coli
  MIC: 32 µg/mL (≈ 109 µM)
Pseudomonas aeruginosa
  MIC: 64 µg/mL (≈ 219 µM)

## COc1ccccc1-c1nnc(Cn2cnc3ccccc32)o1
Staphylococcus aureus
  MIC: 16 µg/mL (≈ 52.2 µM)
Bacillus subtilis
  MIC: 16 µg/mL (≈ 52.2 µM)
Escherichia coli
  MIC: 32 µg/mL (≈ 104 µM)
Pseudomonas aeruginosa
  MIC: > 128 µg/mL
Candida albicans
  zone of inhibition at 300 µg/disc: 16 mm
Aspergillus niger
  zone of inhibition at 300 µg/disc: < 10 mm
Aspergillus flavus
  zone of inhibition at 300 µg/disc: < 10 mm

## c1ccc(-c2nnc(Cn3cnc4ccccc43)o2)cc1
Staphylococcus aureus
  MIC: 16 µg/mL (≈ 57.9 µM)
Bacillus subtilis
  MIC: 16 µg/mL (≈ 57.9 µM)
Streptococcus mutans
  MIC: 32 µg/mL (≈ 116 µM)
Escherichia coli
  MIC: 64 µg/mL (≈ 232 µM)
Salmonella typhi
  MIC: > 128 µg/mL

## Cc1nc2ccccc2n1Cc1nnc(-c2ccc(Cl)cc2)o1
Staphylococcus aureus
  MIC: 2 µg/mL (≈ 6.16 µM)
Bacillus subtilis
  MIC: 4 µg/mL (≈ 12.3 µM)
Streptococcus mutans
  MIC: 4 µg/mL (≈ 12.3 µM)
Escherichia coli
  MIC: > 128 µg/mL
Candida albicans
  zone of inhibition at 300 µg/disc: 22 mm
Aspergillus niger
  zone of inhibition at 300 µg/disc: 10 mm
Aspergillus flavus
  zone of inhibition at 300 µg/disc: 22 mm

## CCc1nnc(Cn2c(C)nc3ccccc32)o1
Staphylococcus aureus
  MIC: 4 µg/mL (≈ 16.5 µM)
Bacillus subtilis
  MIC: 8 µg/mL (≈ 33 µM)
Streptococcus mutans
  MIC: 4 µg/mL (≈ 16.5 µM)
Escherichia coli
  MIC: 32 µg/mL (≈ 132 µM)
Pseudomonas aeruginosa
  MIC: > 128 µg/mL
Salmonella typhi
  MIC: 32 µg/mL (≈ 132 µM)
Candida albicans
  zone of inhibition at 300 µg/disc: 16 mm
Aspergillus niger
  zone of inhibition at 300 µg/disc: 10 mm
Aspergillus flavus
  zone of inhibition at 300 µg/disc: 16 mm

## Clc1ccccc1-c1nnc(Cn2cnc3ccccc32)o1
Staphylococcus aureus
  MIC: 32 µg/mL (≈ 103 µM)
Bacillus subtilis
  MIC: 16 µg/mL (≈ 51.5 µM)
Streptococcus mutans
  MIC: 16 µg/mL (≈ 51.5 µM)
Escherichia coli
  MIC: > 128 µg/mL
Salmonella typhi
  MIC: 32 µg/mL (≈ 103 µM)

## Cc1nc2ccccc2n1Cc1nnc(-c2ccc(O)cc2)o1
Staphylococcus aureus
  MIC: 8 µg/mL (≈ 26.1 µM)
Bacillus subtilis
  MIC: 8 µg/mL (≈ 26.1 µM)
Streptococcus mutans
  MIC: 4 µg/mL (≈ 13.1 µM)
Escherichia coli
  MIC: > 128 µg/mL
Candida albicans
  zone of inhibition at 300 µg/disc: 22 mm
Aspergillus niger
  zone of inhibition at 300 µg/disc: 16 mm
Aspergillus flavus
  zone of inhibition at 300 µg/disc: 16 mm

## COc1ccc(-c2nnc(Cn3c(C)nc4ccccc43)o2)cc1
Staphylococcus aureus
  MIC: 2 µg/mL (≈ 6.24 µM)
Bacillus subtilis
  MIC: 8 µg/mL (≈ 25 µM)
Streptococcus mutans
  MIC: 4 µg/mL (≈ 12.5 µM)
Escherichia coli
  MIC: 16 µg/mL (≈ 49.9 µM)
Pseudomonas aeruginosa
  MIC: 64 µg/mL (≈ 200 µM)
Salmonella typhi
  MIC: 16 µg/mL (≈ 49.9 µM)
Candida albicans
  zone of inhibition at 300 µg/disc: 22 mm
Aspergillus niger
  zone of inhibition at 300 µg/disc: 16 mm
Aspergillus flavus
  zone of inhibition at 300 µg/disc: 16 mm

Reference: ChEMBL document CHEMBL1154066, “Synthesis, physicochemical properties and antimicrobial activity of some new benzimidazole derivatives” (2009)
